Five compounds from ChEMBL document CHEMBL5042537, “Synthesis and Characterization of 5-(2-Fluoro-4-[11C]methoxyphenyl)-2,2-dimethyl-3,4-dihydro-2H-pyrano[2,3-b]pyridine-7-carboxamide as a PET Imaging Ligand for Metabotropic Glutamate Receptor 2” (J Med Chem, 2022) can be followed below.

Usually logD stands for lipophilicity at a set pH, counting ionised and neutral species. As usually defined, the Ki is a measure of affinity in units of concentration, obtained from inhibition or displacement.

Activity calls are given as the source filed them. The calls are words filed in the database; no cut-off is given here.

Data set [1] can be described thus: Permeability of the compound in Sprague-Dawley rat brain striatum at 1 to 30 mins by CT scan. Conditions: time 1-30 min. Type of data set: ADME, tissue-based. The essentials: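 Male Sprague–Dawley rats under isoflurane anaesthesia were injected iv via tail vein with the [11C] tracer (63.0–87.3 MBq). Dynamic PET ran for 60 min, reconstructed by MLEM, with a CT scan for attenuation correction. Striatal SUV time-activity curves were derived, and images were summed over 1–30 min.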

Data set [2] in a line: Lipophilicity, LogD at pH 7.4 of the compound by shake flask method. Type of data set: physicochemical. Conditions: buffer. In outline:
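Shake-flask method: 0.1 mg compound in n-octanol/PBS pH 7.4 (1.0 mL each), vortexed 1 min and shaken at 37 °C overnight. Each phase was quantified by HPLC peak area at 254 nm, and LogD = log(octanol/PBS). Run at least three times.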

A short description of data set [3]: Stability of the compound in rat plasma measured at 60 min. The class given is ADME, cell-free. Particulars: read-out: Stability. In outline:
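Compound (2.5 μL of 1 mM DMSO stock) was incubated in 100 μL rat serum at 37 °C for 60 min, then quenched with ice-cold acetonitrile and centrifuged. Supernatant was analysed by HPLC against an internal standard. Stability = peak area at 60 min / peak area at 0 min × 100%; at least three repeats.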

A short description of data set [4]: Stability of the compound in rat liver microsome measured at 60 min. Type of data set: ADME. Particulars: liver microsomes, read-out: Stability. In outline:
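Compound (1.5 μL of 1 mM DMSO stock) in PBS was preincubated at 37 °C, then Sprague–Dawley rat liver microsomes and NADPH (10 mM stock) were added. After 60 min at 37 °C, reactions were quenched with cold acetonitrile and analysed by HPLC against an internal standard. Stability = 60 min/0 min peak area × 100%; at least three repeats.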
(Liver microsomes are a subcellular fraction often used to study metabolism.)

The target of data set [5] is T1, Metabotropic glutamate receptor 2 (Homo sapiens, UniProt Q14416). The experiment in a line: Binding affinity to human recombinant mGlur2 assessed as inhibition constant by cAMP Glosensor assay.
Target sequence in this assay (Q14416 whole entry): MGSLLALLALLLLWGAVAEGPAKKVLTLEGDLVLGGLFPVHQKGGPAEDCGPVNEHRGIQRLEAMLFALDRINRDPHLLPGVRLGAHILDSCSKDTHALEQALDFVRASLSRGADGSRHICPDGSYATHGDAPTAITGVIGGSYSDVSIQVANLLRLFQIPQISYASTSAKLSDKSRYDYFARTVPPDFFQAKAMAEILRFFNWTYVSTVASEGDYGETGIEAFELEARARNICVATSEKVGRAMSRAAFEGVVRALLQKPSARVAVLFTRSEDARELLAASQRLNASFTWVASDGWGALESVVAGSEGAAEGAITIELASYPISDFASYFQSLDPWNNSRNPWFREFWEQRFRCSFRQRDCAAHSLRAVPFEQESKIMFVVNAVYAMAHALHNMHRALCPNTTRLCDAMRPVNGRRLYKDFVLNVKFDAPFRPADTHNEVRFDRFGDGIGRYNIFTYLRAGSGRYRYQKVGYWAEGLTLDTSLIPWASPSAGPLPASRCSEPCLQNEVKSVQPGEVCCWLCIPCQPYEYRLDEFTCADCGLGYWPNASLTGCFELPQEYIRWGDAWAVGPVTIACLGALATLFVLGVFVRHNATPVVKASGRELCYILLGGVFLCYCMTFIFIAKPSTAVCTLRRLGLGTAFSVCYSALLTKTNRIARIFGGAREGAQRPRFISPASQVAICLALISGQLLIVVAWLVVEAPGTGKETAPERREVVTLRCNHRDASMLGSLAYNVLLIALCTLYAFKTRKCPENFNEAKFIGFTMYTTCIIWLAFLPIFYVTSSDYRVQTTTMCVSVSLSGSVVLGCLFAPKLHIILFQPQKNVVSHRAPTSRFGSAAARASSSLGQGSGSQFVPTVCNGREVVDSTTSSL
Data set [6] addresses T1, Metabotropic glutamate receptor 2. Briefly: Negative allosteric modulation activity at human recombinant mGlur2 at 30 nM by cAMP Glosensor assay. The class given is functional. Conditions: filed as negative allosteric modulator. The essentials:
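Flp-In T-REx-293 cells with tetracycline-inducible mGluR2 (induced with 1 μg/mL tetracycline) were transfected with pGloSensor-21F and plated at 15,000 cells/well in BME with 1% dialyzed FBS. Split-luciferase cAMP read-out was taken with 0.1 μM isoproterenol and increasing L-glutamate. Glutamate curves were fitted to an allosteric operational model; three independent assays in triplicate.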
Target sequence in this assay (Q14416 19-872 limits assumed): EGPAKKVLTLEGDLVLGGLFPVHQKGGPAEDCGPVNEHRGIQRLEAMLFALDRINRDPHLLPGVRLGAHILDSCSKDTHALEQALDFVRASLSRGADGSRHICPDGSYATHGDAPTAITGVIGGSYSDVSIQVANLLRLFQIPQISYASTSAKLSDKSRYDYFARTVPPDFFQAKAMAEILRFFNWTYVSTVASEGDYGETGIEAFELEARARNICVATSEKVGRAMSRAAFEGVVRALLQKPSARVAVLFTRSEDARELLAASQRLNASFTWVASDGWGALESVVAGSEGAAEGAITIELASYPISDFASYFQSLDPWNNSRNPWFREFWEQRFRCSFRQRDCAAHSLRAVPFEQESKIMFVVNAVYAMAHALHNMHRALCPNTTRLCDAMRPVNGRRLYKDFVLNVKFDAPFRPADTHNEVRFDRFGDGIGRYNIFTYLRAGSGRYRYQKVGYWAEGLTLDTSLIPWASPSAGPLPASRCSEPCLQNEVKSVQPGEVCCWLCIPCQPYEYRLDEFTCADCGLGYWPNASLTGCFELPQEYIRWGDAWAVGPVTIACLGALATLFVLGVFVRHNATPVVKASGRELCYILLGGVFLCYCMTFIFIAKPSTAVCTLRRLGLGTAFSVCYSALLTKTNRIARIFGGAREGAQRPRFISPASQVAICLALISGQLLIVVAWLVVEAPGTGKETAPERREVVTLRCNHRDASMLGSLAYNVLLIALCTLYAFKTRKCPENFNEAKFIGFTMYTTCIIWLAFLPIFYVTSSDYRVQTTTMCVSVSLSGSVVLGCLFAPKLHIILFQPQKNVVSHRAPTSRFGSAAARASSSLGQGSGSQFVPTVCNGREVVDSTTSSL

A short description of data set [7]: Drug metabolism in Cynomolgus monkey plasma assessed as parent compound remaining pretreated with 4-(4-fluorophenyl)-5-((1-methyl-1H-pyrazol-3-yl)methoxy)picolinamide at 1 mg/kg, iv for 20 mins before administration of tracer injection measured after 30 mins by CT scan. Particulars: read-out: Stability. The class given is ADME, organism-based, Macaca fascicularis. The essentials:
(§1)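 Cynomolgus monkey (female, 5.0 kg) given tracer as a 3 min iv infusion, with blocker 1.0 mg/kg iv 20 min before. Plasma samples from 5–120 min were analysed by automated column-switching radioHPLC (capture column, then C18 with acetonitrile:0.1 M ammonium formate 45:55, 0.1% TFA). Eluate was collected in 1 min fractions and gamma-counted to give percent parent.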

A short description of data set [8]: Drug uptake in Sprague-Dawley rat brain striatum mGlr2 rich region by CT scan. Type of data set: ADME, tissue-based. Conditions: in vivo. The essentials: (§2)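 Male Sprague–Dawley rats (285–421 g) under isoflurane received [11C] tracer (63.0–87.3 MBq) iv via tail vein, followed by 60 min dynamic PET with CT for attenuation correction. Blockers were given iv 1 or 20 min before tracer, at 0.5 mg/kg (10% ethanol/5% Tween-80/saline) or 0.2 mg/kg (10% DMSO/5% Tween-20/PBS). Regional accumulation was taken over 2–30 min and compared with baseline scans.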

A short description of data set [9]: Drug uptake in Sprague-Dawley rat brain thalamus mGlr2 rich region by CT scan. The class given is ADME, tissue-based. Conditions: in vivo. In outline: as §2
Data set [10] in a line: Drug uptake in Sprague-Dawley rat brain cortex mGlr2 rich region by CT scan. Type of data set: ADME, tissue-based. Conditions: in vivo. The essentials:
as §2

A short description of data set [11]: Drug uptake in Sprague-Dawley rat brain hypothalamus mGlr2 rich region by CT scan. Type of data set: ADME, tissue-based. Particulars: in vivo. In outline: as §2
A short description of data set [12]: Drug uptake in Sprague-Dawley rat brain hippocampus mGlr2 rich region by CT scan. The class given is ADME, tissue-based. Particulars: in vivo. The essentials:
as §2

Data set [13] in a line: Drug uptake in Sprague-Dawley rat brain cerebellum mGlr2 rich region by CT scan. Type of data set: ADME, tissue-based. Conditions: in vivo. The essentials:
as §2

Data set [14] is described as follows: Drug uptake in Sprague-Dawley rat brain cortex mGlr2 rich region assessed as decrease in drug accumulation pretreated with 4-(4-fluorophenyl)-5-((1-methyl-1H-pyrazol-3-yl)methoxy)picolinamide at 0.5 mg/kg, iv for 1 min before administration of tracer injection by CT scan. Conditions: in vivo. Type of data set: ADME, organism-based. The essentials: as §2
The nature of data set [15]: Drug uptake in Sprague-Dawley rat brain thalamus mGlr2 rich region assessed as decrease in drug accumulation pretreated with 4-(4-fluorophenyl)-5-((1-methyl-1H-pyrazol-3-yl)methoxy)picolinamide at 0.5 mg/kg, iv for 1 min before administration of tracer injection by CT scan. The class given is ADME, organism-based. Particulars: in vivo. In outline: as §2
Data set [16] is described as follows: Drug uptake in Sprague-Dawley rat brain striatum mGlr2 rich region assessed as decrease in drug accumulation pretreated with 4-(4-fluorophenyl)-5-((1-methyl-1H-pyrazol-3-yl)methoxy)picolinamide at 0.5 mg/kg, iv for 1 min before administration of tracer injection by CT scan. Type of data set: ADME, organism-based. Particulars: in vivo, pooled result: one value given for 4 cell lines, strains, targets or settings. In outline: as §2

Data set [17] in a line: Drug uptake in Sprague-Dawley rat brain hypothalamus mGlr2 rich region assessed as decrease in drug accumulation pretreated with 4-(8-bromo-2-oxo-2,3-dihydro-1H-benzo[b][1,4]diazepin-4-yl)picolinonitrile at 0.2 mg/kg, iv for 1 min before administration of tracer injection by CT scan. Type of data set: ADME, organism-based. Particulars: in vivo. The essentials: as §2
Data set [18] can be described thus: Drug uptake in Sprague-Dawley rat brain […] rich region assessed as decrease in drug accumulation pretreated with 4-(8-bromo-2-oxo-2,3-dihydro-1H-benzo[b][1,4]diazepin-4-yl)picolinonitrile at 0.2 mg/kg, iv for 1 min before administration of tracer injection by CT scan. Type of data set: ADME, organism-based. Particulars: in vivo. In outline: as §2

Data set [19] in a line: Drug uptake in Sprague-Dawley rat brain striatum mGlr2 rich region assessed as decrease in drug accumulation pretreated with 4-(8-bromo-2-oxo-2,3-dihydro-1H-benzo[b][1,4]diazepin-4-yl)picolinonitrile at 0.2 mg/kg, iv for 1 min before administration of tracer injection by CT scan. The class given is ADME, organism-based. Particulars: in vivo. In outline:
as §2

A short description of data set [20]: Drug uptake in Sprague-Dawley rat brain thalamus mGlr2 rich region assessed as decrease in drug accumulation pretreated with 4-(8-bromo-2-oxo-2,3-dihydro-1H-benzo[b][1,4]diazepin-4-yl)picolinonitrile at 0.2 mg/kg, iv for 1 min before administration of tracer injection by CT scan. Particulars: in vivo. Type of data set: ADME, organism-based. In outline:
as §2

Data set [21] in a line: Drug uptake in Sprague-Dawley rat brain hippocampus mGlr2 rich region assessed as decrease in drug accumulation pretreated with 4-(8-bromo-2-oxo-2,3-dihydro-1H-benzo[b][1,4]diazepin-4-yl)picolinonitrile at 0.2 mg/kg, iv for 1 min before administration of tracer injection by CT scan. Conditions: in vivo. The class given is ADME, organism-based. In outline:
as §2

Data set [22] in a line: Drug uptake in Sprague-Dawley rat brain cerebellum mGlr2 rich region assessed as decrease in drug accumulation pretreated with 4-(8-bromo-2-oxo-2,3-dihydro-1H-benzo[b][1,4]diazepin-4-yl)picolinonitrile at 0.2 mg/kg, iv for 1 min before administration of tracer injection by CT scan. Conditions: in vivo. The class given is ADME, organism-based. The essentials: as §2
A short description of data set [23]: Drug uptake in Sprague-Dawley rat brain cerebellum mGlr2 rich region assessed as decrease in drug accumulation pretreated with 4-(8-bromo-2-oxo-2,3-dihydro-1H-benzo[b][1,4]diazepin-4-yl)picolinonitrile at 0.2 mg/kg, iv for 20 min before administration of tracer injection by CT scan. Type of data set: ADME, organism-based. Particulars: in vivo. In outline: as §2

Data set [24] is described as follows: Drug uptake in Sprague-Dawley rat brain striatum mGlr2 rich region assessed as decrease in drug accumulation pretreated with 4-(8-bromo-2-oxo-2,3-dihydro-1H-benzo[b][1,4]diazepin-4-yl)picolinonitrile at 0.2 mg/kg, iv for 20 min before administration of tracer injection by CT scan. The class given is ADME, organism-based. Particulars: in vivo. The essentials:
as §2

Data set [25] is described as follows: Drug uptake in Sprague-Dawley rat brain thalamus mGlr2 rich region assessed as decrease in drug accumulation pretreated with 4-(8-bromo-2-oxo-2,3-dihydro-1H-benzo[b][1,4]diazepin-4-yl)picolinonitrile at 0.2 mg/kg, iv for 20 min before administration of tracer injection by CT scan. Type of data set: ADME, organism-based. Conditions: in vivo, pooled result: one value given for 4 cell lines, strains, targets or settings. In outline:
as §2

The nature of data set [26]: Drug metabolism in Cynomolgus monkey plasma assessed as retention time of metabolite by measuring pretreated with 4-(4-fluorophenyl)-5-((1-methyl-1H-pyrazol-3-yl)methoxy)picolinamide at 1 mg/kg, iv for 20 min before administration of tracer injection by CT scan. Type of data set: ADME, organism-based, Macaca fascicularis. Particulars: in vivo. The essentials: as §1

Data set [27] in a line: Drug metabolism in Cynomolgus monkey plasma assessed as parent compound remaining pretreated with 4-(4-fluorophenyl)-5-((1-methyl-1H-pyrazol-3-yl)methoxy)picolinamide at 1 mg/kg, iv for 20 mins before administration of tracer injection measured after 120 mins by CT scan. Conditions: read-out: Stability. Type of data set: ADME, organism-based, Macaca fascicularis. In outline: as §1

Data set [28] in a line: Permeability of the compound across blood brain barrier in Sprague-Dawley rat after 4 mins by CT scan. The class given is ADME, tissue-based. In outline: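 Male Sprague–Dawley rats (285–421 g) under isoflurane (1.0–1.5%) in oxygen. [11C]tracer (63.0–87.3 MBq) given iv via tail-vein catheter. Dynamic PET ran 60 min from injection, followed by CT for anatomy and attenuation correction. Data were reconstructed by MLEM into 24 frames. Regional brain uptake was expressed as SUV time-activity curves.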

Compound `[11CH3]Oc1cc(CN2CCc3c(-c4ccc(F)cc4F)cc(C(N)=O)nc3C2)ccn1` had an SUVmax in data set [1] of 1.7.

As for `Cn1ccc(COc2cnc(C(N)=O)cc2-c2ccc(O[11CH3])cc2F)n1`, the SUVmax in [1] was 1.2.

In the case of `COc1ccc(-c2cc(C(N)=O)nc3c2CCC(C)(C)O3)c(F)c1`, the logD in data set [2] amounted to 2.94. Further, the figures for the remaining at 1 h in data set [3] and in [4] were 94.5% and 47.8%, respectively.

On to `CC1(C)CCc2c(-c3ccc(F)cc3F)cc(C(N)=O)nc2O1`, for which the Ki in data set [5] was 59 nM. Further, the result in [6] was Active. Moreover, the logD in [2] is on record as 2.81. The remaining at 1 h worked out at 95.3% in data set [3] and 94.5% in data set [4].

Consider `CC1(C)CCc2c(-c3ccc(O[11CH3])cc3F)cc(C(N)=O)nc2O1`, for which the figures for the remaining at 20 min in data set [7] and in data set [27] were 53% and 24.8%, respectively. Further, the Drug uptake entry in [8], in [9], in data set [10], in data set [11], in data set [12] and in [13] was “Active” in each case. In addition, the Drug uptake in [14] is recorded as 38.5%; in data set [15], 17.1%; in data set [16], 22.4%; in [17] it was 42.6%; in [18] it was 39.6%; in data set [19], 41.7%. Also, the Drug uptake in data set [20] turned out to be 41.7%; in [21], 41.7%; in data set [22], 39.6%; in data set [23], 15.2%; in data set [24] it was 11.1%; in data set [25], 12.7%. In addition, the Retention_time in data set [26] was determined as 2 min. Further, in data set [28], the SUV was determined as 7.5.
